# Source: ChEMBL document CHEMBL1122137, “Antiinflammatory properties of 8-aryl-5-isopropyl-2H-1,3-dioxolo[4,5-g]quinazolin-6(5H)-ones and -thiones” (1982)
# Experiments:
# Assay type in all cases: functional
# [1] = tested on: Rattus norvegicus; assay: Inhibition of carrageenan edema in rats was determined after peroral administration of 100 mg/kg; settings: route oral
# How it was run: (§1)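 Male Wistar rats (150–175 g) dosed orally, in mg/kg, as a suspension in 0.5% carboxymethylcellulose (1 mL/kg), 1 h before subplantar injection of 0.1 mL of 1% Type 402 carrageenin. Paw edema measured by electronic plethysmography at 3 h. Swelling (3 h minus 0 h) per rat; treated-group mean expressed as percent of vehicle-control mean.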
# [2] = tested on: Rattus norvegicus; assay: Inhibition of carrageenan edema in adrenalectomized rats was determined after peroral administration; settings: po
# How it was run: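 Carrageenin paw edema run as in intact rats, but male Wistar rats were bilaterally adrenalectomized under ether and allowed 7 days to recover. They drank 1.0% NaCl plus 2.5% dextrose and ate standard chow. Oral dosing in 0.5% CMC 1 h before subplantar 1% carrageenin. Plethysmographic swelling at 3 h, as percent of vehicle-treated controls.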
# [3] = tested on: Rattus norvegicus; assay: Inhibition of carrageenan edema in normal rats was determined after peroral administration; settings: po; how it was run: as §1
# [4] = species on record: Rattus norvegicus; assay: Inhibition of the development of adjuvant-induced polyarthritis in rats was determined
# [5] = tested on: Rattus norvegicus; assay: Nonnarcotic analgesic effect was determined after peroral administration in rats; settings: po, read-out: MED
# [6] = tested on: Rattus norvegicus; assay: Bronchoconstrictor effect of bradykinin was determined after intravenous administration in rats
# [7] = tested on: Rattus norvegicus; assay: Bronchoconstrictor effect of bradykinin was determined after intravenous administration in rats.
# [8] = tested on: Rattus norvegicus; assay: Nonnarcotic analgesic effect was determined after peroral administration in rats.; settings: po, read-out: MED
compound,measurement,setting,value
CC(C)n1c(=O)nc(-c2ccc(OCc3ccccc3)cc2)c2cc3c(cc21)OCO3,inhibition in vivo at 100 mg/kg,[1],17%
CC(C)n1c(=S)nc(-c2ccc(F)cc2)c2cc3c(cc21)OCO3,inhibition in vivo at 100 mg/kg,[1],49%
CC(C)n1c(=O)nc(-c2cccc(F)c2)c2cc3c(cc21)OCO3,ED50,[2],14 mg/kg
same,ED50,[3],9 mg/kg
same,ED50,[1],9 mg/kg
same,ED50,[4],9 mg/kg
same,minimal effective dose,[5],11 mg/kg
same,ED50,[6],50 µg/kg
CC(C)n1c(=S)nc(-c2cccc(F)c2)c2cc3c(cc21)OCO3,inhibition in vivo at 100 mg/kg,[1],36%
CC(C)n1c(=S)nc(-c2cccc([N+](=O)[O-])c2)c2cc3c(cc21)OCO3,inhibition in vivo at 100 mg/kg,[1],0%
CC(C)n1c(=O)nc(-c2ccccc2)c2cc3c(cc21)OCO3,ED50,[7],12 µg/kg
same,ED50,[2],9 mg/kg
same,ED50,[3],8 mg/kg
same,ED50,[1],7 mg/kg
same,ED50,[4],3 mg/kg
same,minimal effective dose,[5],50 mg/kg
CC(C)n1c(=O)nc(-c2cccc([N+](=O)[O-])c2)c2cc3c(cc21)OCO3,inhibition in vivo at 100 mg/kg,[1],28%
CC(C)n1c(=O)nc(-c2ccc(C(=O)O)cc2)c2cc3c(cc21)OCO3,inhibition in vivo at 100 mg/kg,[1],33%
CC(C)n1c(=O)nc(-c2ccc(F)cc2)c2cc3c(cc21)OCO3,ED50,[7],170 µg/kg
same,ED50,[2],20 mg/kg
same,ED50,[3],8 mg/kg
same,ED50,[1],8 mg/kg
same,ED50,[4],6 mg/kg
same,minimal effective dose,[5],4 mg/kg
Cc1ccccc1C1NC(=O)N(C(C)C)c2cc3c(cc21)OCO3 (stereo unspecified),ED50,[1],50 mg/kg
COc1cccc(-c2nc(=O)n(C(C)C)c3cc4c(cc23)OCO4)c1,inhibition in vivo at 100 mg/kg,[1],12%
CC(C)n1c(=O)nc(-c2ccc3c(c2)OCO3)c2cc3c(cc21)OCO3,inhibition in vivo at 100 mg/kg,[1],21%
Cc1ccc(-c2nc(=O)n(C(C)C)c3cc4c(cc23)OCO4)cc1,inhibition in vivo at 100 mg/kg,[1],22%
Cc1ccccc1-c1nc(=O)n(C(C)C)c2cc3c(cc12)OCO3,ED50,[1],65 mg/kg
CC(C)n1c(=O)nc(-c2ccccc2[N+](=O)[O-])c2cc3c(cc21)OCO3,ED50,[1],39 mg/kg
CC(C)c1ccc(-c2nc(=S)n(C(C)C)c3cc4c(cc23)OCO4)cc1,inhibition in vivo at 100 mg/kg,[1],10%
CC(C)n1c(=O)nc(-c2ccc(Cl)c(Cl)c2)c2cc3c(cc21)OCO3,inhibition in vivo at 100 mg/kg,[1],30%
CC(C)n1c(=S)nc(-c2ccccc2)c2cc3c(cc21)OCO3,ED50,[7],47 µg/kg
same,ED50,[3],7 mg/kg
same,ED50,[1],7 mg/kg
same,ED50,[4],6 mg/kg
COc1ccc2c(c1)c(CC(=O)O)c(C)n2C(=O)c1ccc(Cl)cc1 [INDOMETHACIN],ED50,[2],6 mg/kg
same,ED50,[3],5 mg/kg
same,ED50,[1],5 mg/kg
same,ED50,[4],0.1 mg/kg
same,minimal effective dose,[8],4 mg/kg
CCCCC1C(=O)N(c2ccccc2)N(c2ccccc2)C1=O [PHENYLBUTAZONE],ED50,[2],30 mg/kg
same,ED50,[3],25 mg/kg
same,ED50,[1],25 mg/kg
same,ED50,[4],5 mg/kg
same,minimal effective dose,[8],9 mg/kg
Cc1ccc2c(-c3ccccc3)nc(=O)n(C(C)C)c2c1 [PROQUAZONE],ED50,[2],6 mg/kg
same,ED50,[3],5 mg/kg
same,ED50,[1],5 mg/kg
same,ED50,[4],1 mg/kg
same,minimal effective dose,[8],1 mg/kg
